Calls of active or inactive are those of the source. No cut-off for these calls is given here.
Key:
[1] = target: Adenosine kinase (Homo sapiens) (UniProt P55263); assay: Inhibition of human adenosine kinase ribavirin phosphorylation activity
Procedure, shortened: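 Human adenosine kinase (clone 20-1) in Hepes pH 6.0 buffer with KCl, MgCl₂, 1 mM ATP, BSA, deoxycoformycin at 37 °C; 0.1 μM ribavirin initial substrate with test compound at 400 μM; ribavirin monophosphate formation followed by timed aliquots, acid quench and anion-exchange HPLC with UV detection.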

[2] = target: Adenosine kinase (Homo sapiens) (UniProt P55263); assay: Specific activity of human adenosine kinase
Procedure, shortened: (§1)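 Aliquots at 0, 1, 2, 4 h quenched with perchloric acid, neutralized, monophosphate resolved by anion-exchange HPLC (ammonium phosphate gradient), UV at λmax; conversion kept <10%, linear.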

[3] = target: Adenosine kinase (Homo sapiens) (UniProt P55263); assay: Activity of human adenosine kinase relative to ribavirin; set-up: concentration or dose not given beside the values; procedure, shortened: as §1

Sequence of Adenosine kinase (Homo sapiens) (P55263 2-362 limits assumed): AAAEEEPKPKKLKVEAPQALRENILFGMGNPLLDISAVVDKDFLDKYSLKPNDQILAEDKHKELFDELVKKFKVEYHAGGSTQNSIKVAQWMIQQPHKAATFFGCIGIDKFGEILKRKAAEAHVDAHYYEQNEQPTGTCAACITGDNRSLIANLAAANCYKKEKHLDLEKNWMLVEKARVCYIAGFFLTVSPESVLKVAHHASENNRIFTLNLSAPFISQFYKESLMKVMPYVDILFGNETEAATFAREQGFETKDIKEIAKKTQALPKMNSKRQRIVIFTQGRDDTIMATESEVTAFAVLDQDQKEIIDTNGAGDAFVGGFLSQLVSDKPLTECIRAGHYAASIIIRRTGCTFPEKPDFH

SMILES | Activity [1] | Activity [2] [nmol/mg/h] | Activity [3] [%]
C/N=C(/N)c1ncn([C@@H]2O[C@H](CO)[C@@H](O)[C@H]2O)n1 | inactive | 11 | 5
CC(=O)c1ncn([C@@H]2O[C@H](CO)[C@@H](O)[C@H]2O)n1 | inactive | 20 | 10
NC(=O)c1ncn([C@@H]2O[C@H](CO)[C@@H](O)[C@H]2O)n1 |  | 203 | 
COC(=N)c1ncn([C@@H]2O[C@H](CO)[C@@H](O)[C@H]2O)n1 | inactive | < 4 | < 2
CC(=O)Nc1ncn([C@@H]2O[C@H](CO)[C@@H](O)[C@H]2O)n1 | inactive | < 4 | < 2
CNC(=O)c1ncn([C@@H]2O[C@H](CO)[C@@H](O)[C@H]2O)n1 | inactive | 19 | 9
O=[N+]([O-])c1ncn([C@@H]2O[C@H](CO)[C@@H](O)[C@H]2O)n1 | inactive | 36 | 18
O=C(O)c1ncn([C@@H]2O[C@H](CO)[C@@H](O)[C@H]2O)n1 | inactive | < 4 | < 2
